Assay results: PubChem BioAssay
Active and inactive are the calls of the source.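 How the source made its calls: active means current rise at least 3 SD above the untreated control mean in each of two repeat wells; inactive means the rest.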

Biological target: Potassium voltage-gated channel subfamily KQT member 1 (Homo sapiens) (UniProt P51787)
Assay: KCNQ1 activators by electrophysiology – IonWorks patch clamp, KCNQ1-CHO cells, orthogonal assay for KCNQ1 potentiator project, confirmation (AID 493184)
Settings: automated patch clamp current, at 10 µM
Summary of the method: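 Material: KCNQ1-expressing CHO cells; doses: 10 µM final, single point; probe or stimulus: voltage step from -90 mV holding to +40 mV, 2,000 ms; signal: automated voltage clamp, amphotericin B perforated patch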

Potassium voltage-gated channel subfamily KQT member 1 (Homo sapiens), sequence (P51787 whole entry, looked up): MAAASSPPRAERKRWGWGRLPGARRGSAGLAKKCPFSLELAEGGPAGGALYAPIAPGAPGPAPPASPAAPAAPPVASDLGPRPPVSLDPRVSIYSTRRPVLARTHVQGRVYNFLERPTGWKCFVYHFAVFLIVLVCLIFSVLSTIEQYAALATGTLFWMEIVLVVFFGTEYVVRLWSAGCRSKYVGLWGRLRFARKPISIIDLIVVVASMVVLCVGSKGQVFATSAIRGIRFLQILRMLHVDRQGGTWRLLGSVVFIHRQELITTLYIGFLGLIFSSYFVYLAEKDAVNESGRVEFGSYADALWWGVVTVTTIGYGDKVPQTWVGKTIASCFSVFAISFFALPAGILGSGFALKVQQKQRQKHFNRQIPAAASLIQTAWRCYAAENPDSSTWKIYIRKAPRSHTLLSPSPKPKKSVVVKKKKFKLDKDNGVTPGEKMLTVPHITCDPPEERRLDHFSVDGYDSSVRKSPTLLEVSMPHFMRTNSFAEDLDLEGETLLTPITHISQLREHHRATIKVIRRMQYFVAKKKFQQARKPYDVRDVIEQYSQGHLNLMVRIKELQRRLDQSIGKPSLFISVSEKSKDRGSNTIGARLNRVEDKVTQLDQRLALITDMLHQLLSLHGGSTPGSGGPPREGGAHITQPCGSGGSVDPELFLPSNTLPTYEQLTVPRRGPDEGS

outcome, inactive:
Cn1ccnc1SCC(=O)NC1CC1
N#CC(c1cccc(Cl)c1)c1ccc2c(C(F)(F)F)cc(C(F)(F)F)nc2n1 (stereo not given)
Cc1ccc(C)c(NC(=S)NNC(=O)c2csc3c2CCC(C)C3)c1 (stereo not given)
CSC(=S)N/N=C/c1ccc(Br)cc1
O=c1sc(N2CCN(c3ccccc3F)CC2)nc2ccsc12
C=C1CCN(c2ccc(C(=O)NCc3ccc(C)cc3)cc2[N+](=O)[O-])CC1
COc1ccc(C)cc1-n1c(C)cc(C=O)c1C
COc1ccc(-n2cc(-c3ccccc3)c3c(=S)nc[nH]c32)cc1
Oc1c(Cl)cc(Cl)c2cccnc12
CCOC(=O)Cn1c2ccccc2c2nc3ccccc3nc21
CCN(CC)C(=S)NC(=O)c1ccc(Cl)cc1Cl
O=C1NN(c2ccccc2)C(=O)/C1=C\c1cccc(OC(=O)c2cccs2)c1
COc1ccc(-n2cc(CNC3CCN(C)CC3)c(-c3cccc(F)c3)n2)cc1
Cc1nn(CC2CC2)c(=O)n1-c1ccc(F)cc1
Cc1nc(NC(=S)NC(=O)c2cccs2)ccc1Br
COc1cccc2sc(NNC(=O)c3nc4ccccc4s3)nc12
CC(C)(C)CC(C)(C)NCC(O)COCCOc1ccc(Br)cc1 (stereo not given)
S=c1sc2c(Cl)ncnc2n1-c1ccccc1
CC(C)C1=NN(C(=O)c2ccccc2)C(O)(C(C)(C)C)C1 (stereo not given)
Cc1[nH]n(-c2ccc(Cl)cc2)c(=O)c1/C=N/c1nnc(-c2ccccc2)s1
